Results: ChEMBL document CHEMBL1155205, “Structure-activity relationship of isoform selective inhibitors of Rac1/1b GTPase nucleotide binding” (Bioorg Med Chem Lett, 2009)
Where a name gives a salt, the structure may show the parent alone.

Legend:
[1] = test system: HEK293; test: Inhibition of Rac GTPase activation in Rac1b overexpressing human HEK293 cells at 50 uM after 5 mins by G-LISA assay; type: cell-based
Summary of the method: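 HEK293 cells overexpressing human Rac1b were grown 5 days in MEM with 10% FBS, L-glutamine and antibiotics. Cells were then exposed to compound or solvent for 5 min. Rac1b GTP loading was measured with a Rac activation kit using a Rac-specific antibody (G-LISA).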

[2] = molecular target: T1, Cell division control protein 42 homolog (Homo sapiens, UniProt P60953); test: Inhibition of Cdc42 GTPase activity assessed as incorporation of BODIPY-GTP at 50 uM after 40 mins by nucleotide binding competition assay
Summary of the method: (§1)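 Bacterially expressed GST-Cdc42 preincubated 10 min at 20 °C in 20 mM Tris pH 8.6, 50 mM NaCl, 1 mM MgCl2. No GEF was added (intrinsic exchange). BODIPY-GTP was then added with or without compound. Fluorescence was read at ex 485/em 538 nm before and after addition. Maximal RFU at 40 min was compared with control. Means of at least three independent experiments, with SEM.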
Target sequence in this assay (P60953 whole entry, looked up): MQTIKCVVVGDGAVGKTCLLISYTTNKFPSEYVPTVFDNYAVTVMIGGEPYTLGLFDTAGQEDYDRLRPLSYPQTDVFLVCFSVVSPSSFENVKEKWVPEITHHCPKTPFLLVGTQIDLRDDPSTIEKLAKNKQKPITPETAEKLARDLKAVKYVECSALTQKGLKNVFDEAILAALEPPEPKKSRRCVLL

[3] = molecular target: T1, Cell division control protein 42 homolog; test: Inhibition of Cdc42 GTPase activity assessed as incorporation of BODIPY-GTP after 40 mins by nucleotide binding competition assay; summary of the method: as §1
Target sequence in this assay (P60953 whole entry): as the sequence (P60953 whole entry, looked up) above

[4] = molecular target: T2, Ras-related C3 botulinum toxin substrate 1 (Homo sapiens, UniProt P63000); test: Inhibition of Rac1 GTPase activity assessed as incorporation of BODIPY-GTP after 40 mins by nucleotide binding competition assay
[5] = molecular target: T2, Ras-related C3 botulinum toxin substrate 1; test: Inhibition of Rac1b GTPase activity assessed as incorporation of BODIPY-GTP after 40 mins by nucleotide binding competition assay
[6] = Selectivity of IC50 for Rac1 GTPase activity to IC50 for Rac1b GTPase activity
Summary of the method: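 Ratio of IC50s for inhibiting BODIPY-GTP binding to bacterially expressed GST-Rac1 and GST-Rac1b. Rac1 binding was stimulated by His6-Tiam1 DH/PH, while Rac1b used intrinsic exchange. Protein was pre-incubated 10 min at 20 °C in 20 mM Tris pH 8.6, 50 mM NaCl, 1 mM MgCl2, then BODIPY-GTP ± compound was added. Fluorescence (ex 485/em 538 nm) was read as maximal RFU at 40 min; means of ≥3 independent experiments.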

COc1cc2cc(-c3ccc4ccccc4c3)nc(C)c2cc1OC
inhibition [1]: < 20% | inhibition [2]: 29% | IC50 [3]: > 100 µM

COc1cc2cc3c4ccc(OC)c(OC)c4cc[n+]3c(C)c2cc1OC
inhibition [2]: 23%

COc1cc2cc(-c3ccc(O)c(O)c3)[n+](C)c(C)c2cc1OC
inhibition [2]: 5%

Cc1nc(-c2ccc(O)c(O)c2)cc2cc(O)c(O)cc12
inhibition [2]: 15%

COc1ccc2c(c[n+](C)c3c4cc(O)c(O)cc4ccc23)c1OC
inhibition [1]: 39% | inhibition [2]: 38% | IC50 [3]: 73 µM

COc1cc2cc(-c3ccc4c(c3)OCO4)[n+](C)c(C)c2cc1OC
inhibition [2]: 0.3%

COc1ccc2c(c1OC)C(c1ccccc1)N1CCc3cc4c(cc3C1C2)OCO4 (centres undefined)
inhibition [2]: 9%

COc1ccc2cc3[n+](cc2c1OC)CCc1cc(O)c(O)cc1-3
IC50 [4]: 63 µM | IC50 [5]: 31 µM | inhibition [1]: 35% | inhibition [2]: 31% | IC50 [3]: > 100 µM

Cc1c2cc(O)c(O)cc2cc2c3ccc(O)c(O)c3cc[n+]12
inhibition [1]: < 20% | inhibition [2]: 70% | IC50 [3]: 26 µM

C[n+]1cc2c3c(ccc2c2ccc4cc5c(cc4c21)OCO5)OCO3
Ratio IC50 [6]: 13 | inhibition [1]: 50% | inhibition [2]: 63%

C[n+]1cc2c(O)c(O)ccc2c2ccc3cc(O)c(O)cc3c21
inhibition [1]: < 20% | inhibition [2]: 73%

COc1cc2c(cc1OC)-c1cc3ccc(OC)c(OC)c3c[n+]1CC2
inhibition [2]: 8%

Cc1c2cc(O)c(O)cc2cc(-c2ccc(O)c(O)c2)[n+]1C
inhibition [2]: 12%

COc1cc2cc(-c3ccc(Cl)c(Cl)c3)nc(C)c2cc1OC
inhibition [2]: 5%

Oc1cc2c(cc1O)C1Cc3ccc(O)c(O)c3CN1CC2 (centres undefined) [TETRAHYDROXYCANADINE HYDROCHLORIDE]
inhibition [1]: < 20% | IC50 [3]: > 100 µM

COc1ccc2c(c[n+](C)c3c4cc5c(cc4ccc23)OCO5)c1OC [CHELERYTHRINE CHLORIDE]
Ratio IC50 [6]: > 14 | IC50 [4]: > 100 µM | IC50 [5]: 7 µM | inhibition [1]: 40% | inhibition [2]: 35% | IC50 [3]: > 100 µM

COc1cc2cc(-c3cccc(C(C)=O)c3)nc(C)c2cc1OC
inhibition [2]: 7%

COc1ccc2c(c1OC)CN1CCc3cc4c(cc3C1C2)OCO4 (racemic)
inhibition [2]: 4%

COc1cc2cc(-c3ccc(O)c(O)c3)nc(C)c2cc1OC
inhibition [1]: 61% | inhibition [2]: 15% | IC50 [3]: > 100 µM

COc1cc2cc(-c3ccc4c(c3)OCO4)nc(C)c2cc1OC
inhibition [2]: 14%

COc1cc2cc(-c3cccc(C(C)=O)c3)[n+](C)c(C)c2cc1OC
inhibition [2]: 7%

Oc1cc2c(cc1O)-c1cc3ccc(O)c(O)c3c[n+]1CC2
inhibition [1]: < 20% | inhibition [2]: > 100% | IC50 [3]: 6 µM

Nc1nc2c(ncn2[C@H]2O[C@@H](COP(=O)(O)OP(=O)(O)O)[C@H](O)[C@@H]2O)c(=O)[nH]1
IC50 [4]: 2.7 µM | IC50 [5]: 1.8 µM | IC50 [3]: 1.4 µM

COc1ccc2cc3[n+](cc2c1OC)CCc1cc2c(cc1-3)OCO2
inhibition [2]: 8%
